Hits are enriched below; roughly 4.1% of the tested compounds scored in any of these assays.
KCNK3 block = human KCNK3 channel inhibition, primary screen. actives 0.84% (n = 340,000). O14649. CHO-KCNK3 thallium flux, FluxOR fluorescence; active compounds read low. B-score at 10 µM;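 active means B-score under library mean minus 4 SD, starting fluorescence ratio at most library mean plus 5 SD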;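 further: more negative B-score means stronger inhibition of thallium flux through KCNK3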
hERG rescue = compounds protecting human hERG from proarrhythmic drug block. AID 1511. CHO-hERG, FluxOR thallium flux, dofetilide IC70 present. actives 0.51% (n = 310,000). activation (rescue from dofetilide block), less the hit threshold, % at 10 µM. Q12809;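 active means activation above the mean of controls blocked by dofetilide plus 5 SD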;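 further: thallium influx through hERG after potassium depolarization seen as dye fluorescence rise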
KCNQ1 inh = blocks the human KCNQ1 potassium channel; CHO-K1 KCNQ1, FluxOR thallium flux fluorescence; active compounds read high; AID 2642; P51787; actives 1.3% (n = 310,000); B-score at 10 µM;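 active means compounds whose thallium flux B-score, printed positive for inhibition, exceeds three library SD while starting fluorescence stays within three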;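 further: channel opened by potassium depolarization with thallium stimulus after 20 min compound exposure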
Target sequence (P51787 whole entry, looked up): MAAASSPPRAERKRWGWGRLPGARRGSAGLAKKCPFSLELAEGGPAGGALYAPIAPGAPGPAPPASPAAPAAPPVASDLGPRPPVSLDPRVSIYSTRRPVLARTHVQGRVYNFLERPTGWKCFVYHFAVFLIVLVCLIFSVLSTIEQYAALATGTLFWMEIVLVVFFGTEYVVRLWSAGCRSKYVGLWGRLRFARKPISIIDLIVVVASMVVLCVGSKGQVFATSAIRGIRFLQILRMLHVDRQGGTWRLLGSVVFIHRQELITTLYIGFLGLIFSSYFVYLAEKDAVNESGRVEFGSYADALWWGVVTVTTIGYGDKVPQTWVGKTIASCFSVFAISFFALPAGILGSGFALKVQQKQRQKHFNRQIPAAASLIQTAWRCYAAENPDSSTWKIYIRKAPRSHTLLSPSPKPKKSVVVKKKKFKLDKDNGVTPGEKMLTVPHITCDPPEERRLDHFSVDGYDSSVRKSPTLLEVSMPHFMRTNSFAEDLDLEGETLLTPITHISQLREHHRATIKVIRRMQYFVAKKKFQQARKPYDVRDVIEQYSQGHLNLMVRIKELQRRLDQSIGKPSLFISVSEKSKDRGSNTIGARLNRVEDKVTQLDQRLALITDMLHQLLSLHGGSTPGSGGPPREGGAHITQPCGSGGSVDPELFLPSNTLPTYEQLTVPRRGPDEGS
KCNK9 inh = inhibitors of human KCNK9 two-pore domain potassium channel. B-score at 10 µM. actives 1.2% (n = 310,000). HEK293 KCNK9, FluxOR thallium flux fluorescence; active compounds read low. Q9NPC2;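 active means ratio B-score over 3 SD below the library mean, with starting fluorescence within 5 SD of its mean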;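 further: negative B-score means less thallium flux so channel inhibition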
Cl transport mod = modulates chloride dependent transport by human KCC2; actives 2.2% (n = 190,000); KCC2 cells, thallium flux FluoZin-2 fluorescence; Q9H2X9; AID 1456; B-score of Tl+ flux slope (higher = more flux/activation; lower = inhibition) at 10 µM;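 active means thallium flux slope and its plate-corrected score both differing from the plate sample mean at a set confidence after two filtering rounds, in either direction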;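 further: slope of fluorescence scaled to starting intensity during 10 to 20 s after thallium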
KCNQ1 pot = human KCNQ1 channel potentiation or activation. P51787. CHO-K1 KCNQ1, thallium flux FluxOR fluorescence; active compounds read high. B-score at 10 µM. actives 0.35% (n = 310,000). AID 2648;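 active means fluorescence ratio B-score, a plate-corrected score, at least three library SD, with initial intensity B-score within 5 SD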
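Material: CHO-K1 cells stably expressing KCNQ1. Medium: assay buffer for compound exposure, DMSO matched across wells. Reagent: K+/Tl+ depolarizing stimulus. Compound dosing: single-concentration screen. Times: 37 °C overnight plating, 90-min dark dye load, 20-min compound pretreatment. Technique: FluxOR Tl+ flux fluorescence.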
Active calls of the source: *.

How did CCc1nc(C)c(C(=O)N2CCCC(C(=O)Nc3cccc(-c4cccc(C)c4)c3)C2)o1 (stereo not given) do in these assays?
KCNK3 block: inactive; hERG rescue: -8; KCNQ1 inh: inactive; KCNK9 inh: inactive; KCNQ1 pot: inactive

How did CC(C)Oc1cccc(C(=O)NC(=S)N2CCN(c3ccc(C(F)(F)F)cc3[N+](=O)[O-])CC2)c1 do in these assays?
KCNK3 block: inactive; hERG rescue: -4; KCNQ1 inh: inactive; KCNK9 inh: inactive; Cl transport mod: 18*; KCNQ1 pot: 37*

What do the screens show for `O=C(NC(=O)c1ccccc1Cl)C(=O)Nc1ccc(Cl)cc1`?
KCNK3 block: inactive; hERG rescue: -4; KCNQ1 inh: inactive; KCNK9 inh: inactive; KCNQ1 pot: inactive

Results for Cc1ccc(CNC(=O)CCn2ccc3cc(S(=O)(=O)N4CCCC4)ccc32)cc1 ?
KCNK3 block: inactive; hERG rescue: -4; KCNQ1 inh: inactive; KCNK9 inh: inactive; KCNQ1 pot: inactive

How did Cc1cccn2c(=O)c3cc(C(=O)N4c5ccccc5CC4C)n(C)c3nc12 (stereo not given) do in these assays?
KCNK3 block: inactive; hERG rescue: 9.2*; KCNQ1 inh: inactive; KCNK9 inh: inactive; KCNQ1 pot: inactive

Results for CCOC(=O)C1=CN(CC2CCCCC2)CCC1=O ?
KCNK3 block: inactive

What do the screens show for `COc1cc(C(=S)N2CCOCC2)ccc1OC(=O)c1ccccc1`?
KCNK3 block: inactive; hERG rescue: -13; KCNQ1 inh: inactive; KCNK9 inh: inactive; KCNQ1 pot: inactive

Results for O=C(NNC(=S)Nc1ccccc1)c1cccc(Br)c1 ?
KCNK3 block: inactive; hERG rescue: -10; KCNQ1 inh: inactive; KCNK9 inh: inactive; Cl transport mod: 3.3*; KCNQ1 pot: inactive

How did CC1(C)CC(=O)C2=C(C1)Nc1ccccc1S2 do in these assays?
KCNK3 block: inactive; hERG rescue: -15; KCNQ1 inh: inactive; KCNK9 inh: inactive; Cl transport mod: 0.53; KCNQ1 pot: inactive

Results for CCn1c(=S)[nH]c2c(=O)n(C)c(=O)n(C)c21 ?
KCNK3 block: inactive

Results for CCOC(=O)c1c(NC(=O)COC(=O)c2nccnc2N)sc2c1CCC2 ?
KCNK3 block: -11*

Results for O=C(NC(=S)Nc1ccccn1)c1cc(-c2ccccc2)nc2ccccc12 ?
KCNK3 block: inactive; hERG rescue: 4; KCNQ1 inh: inactive; KCNK9 inh: inactive; Cl transport mod: 22*; KCNQ1 pot: 8*

Results for O=C(Nc1nc(-c2cccnc2)cs1)c1ccccc1Cl ?
KCNK3 block: inactive; hERG rescue: 41*; KCNQ1 inh: inactive; KCNK9 inh: inactive; Cl transport mod: 0.79; KCNQ1 pot: inactive

What do the screens show for `CC[C@]12C(=O)N(C)C[C@H]([C@@H]3C(=O)N(C)C(=O)[C@@H]31)N2C(=O)c1ccc(C)cc1`?
KCNK3 block: inactive

How did CON/C=C(\C=Nc1ccccc1)c1ncc(C(F)(F)F)cc1Cl do in these assays?
KCNK3 block: inactive; hERG rescue: -16; KCNQ1 inh: 7*; KCNK9 inh: inactive; Cl transport mod: 0.059; KCNQ1 pot: inactive

What do the screens show for `O=C(NCc1ccncc1)C(=O)N/N=C/c1ccc(OCc2ccccc2)cc1`?
KCNK3 block: inactive; hERG rescue: -9; KCNQ1 inh: inactive; KCNK9 inh: inactive; Cl transport mod: -0.6; KCNQ1 pot: inactive

What do the screens show for `CC(=O)c1ccc(NC(=O)CN2CCC(NC(=O)C3CCCCC3)CC2)cc1`?
KCNK3 block: inactive; hERG rescue: 6.1*; KCNQ1 inh: inactive; KCNK9 inh: inactive; Cl transport mod: -0.029; KCNQ1 pot: inactive

Results for CC(C)(C)OC(=O)CNC(=O)c1nc[nH]c1C(=O)N1CCc2ccccc2C1 ?
KCNK3 block: inactive; hERG rescue: -10; KCNQ1 inh: inactive; KCNK9 inh: inactive; KCNQ1 pot: inactive

How did CCN1/C(=C/C(C)=C/c2sc3ccccc3[n+]2CC)Sc2ccccc21 do in these assays?
KCNK3 block: -15*; hERG rescue: -26; KCNQ1 inh: inactive; KCNK9 inh: inactive; Cl transport mod: -0.038; KCNQ1 pot: inactive

What do the screens show for `COc1ccccc1NC(=O)CN1CCC(C(=O)c2ccc(F)cc2)CC1`?
KCNK3 block: inactive; hERG rescue: -16; KCNQ1 inh: inactive; KCNK9 inh: inactive; Cl transport mod: -1.3; KCNQ1 pot: inactive

How did COc1ccc(-c2nnc(-c3ccc(N)cc3)o2)cc1 do in these assays?
KCNK3 block: inactive; hERG rescue: -8; KCNQ1 inh: inactive; KCNK9 inh: inactive; Cl transport mod: -0.01; KCNQ1 pot: inactive

Results for CC(C)N1C(=O)CCC1C(=O)NCc1ccc(F)cc1Cl (stereo not given) ?
KCNK3 block: inactive; hERG rescue: -5; KCNQ1 inh: inactive; KCNK9 inh: inactive; KCNQ1 pot: inactive

Results for CCOc1ccc(C(=O)CSc2nnc(C3CC3)n2C)cc1 ?
KCNK3 block: inactive; hERG rescue: 6.4*; KCNQ1 inh: inactive; KCNK9 inh: inactive; Cl transport mod: 0.58; KCNQ1 pot: inactive

How did COc1cc(NC(=O)c2ccccc2OCc2ccccc2)cc(OC)c1OC do in these assays?
KCNK3 block: inactive; hERG rescue: 11*; KCNQ1 inh: inactive; KCNK9 inh: inactive; KCNQ1 pot: inactive

How did Cc1ccc(-c2ocnc2C(=O)Nc2ccccc2NC(=O)c2ccccn2)cc1 do in these assays?
KCNK3 block: inactive; hERG rescue: -7; KCNQ1 inh: inactive; KCNK9 inh: inactive; KCNQ1 pot: inactive

Results for O=C(Cn1cnc2c(nnn2Cc2ccc(Cl)cc2)c1=O)N1CCN(c2ccccc2)CC1 ?
KCNK3 block: inactive; Cl transport mod: -3.9*

How did COc1ccc(-n2c(C)cc(/C=C3\C(=N)N4N=C(CC(=O)N5CCOCC5)SC4=NC3=O)c2C)cc1 do in these assays?
KCNK3 block: inactive; hERG rescue: -7; KCNQ1 inh: inactive; KCNK9 inh: inactive; KCNQ1 pot: inactive

Results for CCC(=O)Nc1cccc(C2=NOC3(C2)C[C@H](C(N)=O)N(C(=O)CC#N)C3)c1 (stereo not given in full) ?
KCNK3 block: inactive; hERG rescue: 6.2*; KCNQ1 inh: inactive; KCNK9 inh: inactive; Cl transport mod: 0.27; KCNQ1 pot: inactive

What do the screens show for `Cc1ccc(NC(=Nc2ccc(Br)cc2)N2CCOCC2)cc1C`?
KCNK3 block: inactive; hERG rescue: -10; KCNQ1 inh: 6*; KCNK9 inh: inactive; KCNQ1 pot: inactive

How did CCC(C)Sc1cccc(-c2nc3ccc(C)cn3c2NCc2ccccc2)c1 (stereo not given) do in these assays?
KCNK3 block: inactive; hERG rescue: -29; KCNQ1 inh: 7*; KCNK9 inh: inactive; KCNQ1 pot: inactive

How did O=C(COc1ccc(Cl)cc1Cl)NNC(=S)Nc1ccc(F)cc1 do in these assays?
KCNK3 block: inactive; hERG rescue: -10; KCNQ1 inh: inactive; KCNK9 inh: inactive; Cl transport mod: 4.1*; KCNQ1 pot: inactive

Assay outcomes: PubChem BioAssay, several laboratories
